SENP1 inh: inhibitors of human SENP1 SUMO protease catalytic domain; recombinant SENP1 catalytic domain, CyPet-SUMO1-YPet FRET cleavage; inhibition, % at 10 µM; hit rate 0.21% among 360,000; Q9P0U3;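 active = inhibition at least 30% at 10 µM, raw YFP signal under a set limit, fluorescence ratio 0.5 to 1.5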;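 also: 0% = enzyme with DMSO and 100% = no enzyme wells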
Target sequence (Q9P0U3 419-644 limits assumed): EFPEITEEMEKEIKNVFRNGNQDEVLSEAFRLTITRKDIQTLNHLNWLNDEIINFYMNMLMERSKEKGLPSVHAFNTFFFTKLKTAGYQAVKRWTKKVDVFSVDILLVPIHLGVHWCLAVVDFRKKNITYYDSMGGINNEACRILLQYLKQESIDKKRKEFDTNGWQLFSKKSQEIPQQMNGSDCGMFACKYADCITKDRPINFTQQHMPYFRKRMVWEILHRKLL
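Material: hSENP1 catalytic domain, recombinant; medium: Tris pH 8 with BME, BSA, NP40 and catalase; compound: single concentration of 10 µM compound, 0.5% DMSO final; technique: FRET read of cyan and yellow fluorescence; timing: 50 min enzyme reaction, room temperature, light-protected; reagent: SFCypet-SUMO1-SFYpet substrate at 25 nM; control set: no-enzyme low, enzyme-DMSO high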
SENP6 block: blocks the human protease SENP6; Recombinant SENP6 catalytic domain, aminoluciferin luminescence; inhibition, % at 10 µM; hit rate 1.8% among 330,000;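 active = inhibition above about 50% at the single tested dose, limit read from the data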;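 also: plate controls were DMSO wells with enzyme for no effect and DMSO wells lacking enzyme for full effect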
SENP8 block-1: inhibitors of human SENP8 protease; Q96LD8; purified SENP8, Z-RLRGG-aminoluciferin cleavage, luminescence; inhibition, % at 10 µM; hit rate 1.2% among 330,000; AID 2540; in the data active = inhibition above about 50%
SENP7 block: SENP7 protease inhibition | Q9BQF6 | recombinant SENP7, Z-RLRGG-aminoluciferin luminescence, 40 min | inhibition, % at 5 µM | hit rate 1.5% among 330,000;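 active = inhibition above about 50% at the single test dose, limit read from the data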;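 also: plate controls were DMSO with enzyme for no effect and no enzyme buffer wells for full effect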
Apaf1 inhib: blocks human Apaf-1 apoptosome activity. O14727. hit rate 0.71% among 330,000. reconstituted apoptosome caspase-3 activity, DEVD-Rh110 fluorescence. inhibition, % at 20 µM; active = inhibition of at least 40% at 20 µM;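 also: plate controls were DMSO wells for no effect and DEVD-CHO caspase inhibitor wells for full effect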
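Assay system – apoptosome proteins · Medium – Hepes buffer, pH 7.5 · Also added – cytochrome c with DEVD-Rh110 · Timing – 30 min compound preincubation, 50 min activation, room temperature · Detection – Rh110 fluorescence, excitation 480 nm, emission 540 nm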
SENP8 block-2: SENP8 (human) protease inhibition | recombinant SENP8, Nedd8 substrate fluorescence | AID 602440 | inhibition, % at 20 µM | hit rate 0.64% among 360,000; in the data active = inhibition mostly above about 40%, no sharp cut-off; inactive = mostly below about 27%
SENP8 confirm: confirmation of human SENP8 protease inhibitors; shares compounds with SENP7 block; Recombinant SENP8, Z-RLRGG-aminoluciferin luminescence, 60 min; inhibition, % at 12.5 µM; hit rate 40% among 6,200; AID 488912;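 active = mean inhibition across replicates above about 50%, limit read from the data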
SENP6 confirm: human SENP6 inhibition, confirmed; shares compounds with SENP7 block; recombinant SENP6, Z-RLRGG-aminoluciferin luminescence; inhibition, % at 12.5 µM; hit rate 58% among 6,200; AID 488915
SENP7 conf: human SENP7 inhibition, confirmed; shares compounds with SENP7 block; recombinant SENP7, Z-RLRGG-aminoluciferin luminescence, 40 min; inhibition, % at 12.5 µM; hit rate 69% among 6,200
Casp3 select: caspase-3 inhibition (SENP selectivity assay); inhibition, % at 12.5 µM; hit rate 60% among 6,200; purified caspase-3, Z-DEVD-aminoluciferin luminescence, 60 min; AID 488918; shares compounds with SENP7 block;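 active = mean inhibition above about 50%, limit read from the data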;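 also: plate controls were enzyme with DMSO for no effect and wells without caspase-3 for full effect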
Target sequence (P42574 28-227 limits assumed): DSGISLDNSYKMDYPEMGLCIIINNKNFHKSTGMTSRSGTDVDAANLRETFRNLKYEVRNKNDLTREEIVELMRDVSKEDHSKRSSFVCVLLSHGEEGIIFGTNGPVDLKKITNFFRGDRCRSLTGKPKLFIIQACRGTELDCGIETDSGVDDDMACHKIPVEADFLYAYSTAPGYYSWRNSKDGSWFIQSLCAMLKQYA
SENP luc ctr: counter-screen for SENP inhibitors: luminescence interference. Pre-incubated SENP8/Z-RLRGG-aminoluciferin, luciferase luminescence interference. inhibition, % at 12.5 µM. hit rate 39% among 6,200. shares compounds with SENP7 block;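 active = mean inhibition above about 50% when retested at one dose, limit read from the data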;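 also: plate controls were DMSO wells with completed reaction for no effect and substrate without enzyme for full effect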
Active calls of the source: *. A selection: hits, their analogues and other compounds. The true share with any hit is near 2.9%.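 The calls were made as follows, unless noted: active = mean inhibition above about 50% in the one-dose retest (limit read from the data); inactive = the rest.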

For O=C(/C=C/c1ccccc1Cl)Nc1cccc(O)c1 the results were SENP1 inh 0.8, SENP6 block 97.8*, SENP8 block-1 93.9*, SENP7 block 95.9*, Apaf1 inhib 13.1, SENP8 block-2 13.1, SENP8 confirm 96.1*, SENP6 confirm 97.0*, SENP7 conf 101.6*, Casp3 select 90.7* and SENP luc ctr 96.4*.
For CCOc1ccc(/C=C2\SC(=S)NC2=O)cc1OC the results were SENP1 inh -12.2, SENP6 block -6.0, SENP8 block-1 5.8, SENP7 block -6.3, Apaf1 inhib -0.6 and SENP8 block-2 34.9.
`O=C(Nc1cc([N+](=O)[O-])ccc1O)c1cccc([N+](=O)[O-])c1` gave SENP1 inh 1.3, SENP6 block 83.3*, SENP8 block-1 68.6*, SENP7 block 67.2*, Apaf1 inhib -6.7, SENP8 block-2 29.2, SENP8 confirm 84.8*, SENP6 confirm 82.7*, SENP7 conf 97.1*, Casp3 select 86.4* and SENP luc ctr 70.4*.
Screening O=[N+]([O-])c1ccccc1/C=C/c1ccc2ccccc2n1 returned SENP1 inh -0.9, SENP6 block 88.2*, SENP8 block-1 85.0*, SENP7 block 81.5*, Apaf1 inhib 18.5, SENP8 block-2 11.0, SENP8 confirm 93.5*, SENP6 confirm 93.4*, SENP7 conf 100.1*, Casp3 select 79.4* and SENP luc ctr 47.4.
`Cc1ccccc1NC(=O)Nc1ccc2c(c1)CCC2` gave SENP1 inh 3.1, SENP6 block 70.3*, SENP8 block-1 24.7, SENP7 block 83.8*, Apaf1 inhib 4.6, SENP8 block-2 5.0, SENP8 confirm 9.7, SENP6 confirm 13.2, SENP7 conf 16.7, Casp3 select 26.5 and SENP luc ctr 5.9.
`CSCCC(NC(=O)c1ccccc1Br)C(=O)NNC(=O)C1COc2ccccc2O1` (centres undefined) gave SENP1 inh 1.6 and SENP8 block-2 17.2.
O=C(Nc1ccc2ccccc2c1)c1cnccn1 was read as SENP1 inh -1.8, SENP6 block 65.3*, SENP8 block-1 42.0, SENP7 block 74.7*, Apaf1 inhib 15.0, SENP8 block-2 -13.3, SENP8 confirm 52.3*, SENP6 confirm 73.3*, SENP7 conf 91.8*, Casp3 select 81.5* and SENP luc ctr 31.4.
CCOc1ccc(Nc2nc(-c3cccnc3)cs2)cc1 was read as SENP1 inh -0.8, SENP6 block 19.6, SENP8 block-1 17.7, SENP7 block 69.8*, Apaf1 inhib -10.5, SENP8 block-2 -0.6, SENP8 confirm -8.7, SENP6 confirm 11.4, SENP7 conf 10.8, Casp3 select 6.1 and SENP luc ctr -3.2.

Compound activity deposited in PubChem by Sanford-Burnham Center for Chemical Genomics.
